# The list is not random: actives were taken first. Their share in the collection is about 3.1%.
# Apaf-1 inh: inhibitors of human Apaf-1 apoptosome, primary screen, biochemical, DEVD-Rh110 fluorescence, uHTS; Apoptotic protease-activating factor 1 (Homo sapiens), O14727; reconstituted apoptosome caspase-3 activity; inhibition, % at 20 µM; hit rate 0.71% among 330,000; AID 489030, 2010; active = inhibition of at least 40% at 20 µM;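 also: plate controls were DMSO wells for no effect and DEVD-CHO caspase inhibitor wells for full effect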
#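 System: Apoptosome proteins | Medium: Hepes pH 7.5 with detergent and BSA | Also added: Cytochrome c trigger plus (Z-DEVD)2-Rh110 caspase-3 substrate | Incubation: 30 min compound preincubation, 50 min activation, room temperature | Detection: Rhodamine 110 fluorescence at Ex 480/Em 540 nm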
# SENP7 inh: SENP7 protease inhibitors, primary screen, biochemical, luminescence, uHTS; recombinant SENP7, Z-RLRGG-aminoluciferin luminescence, 40 min; AID 434973, 2010; Sentrin-specific protease 7 (Homo sapiens), Q9BQF6; hit rate 1.5% among 330,000; inhibition, % at 5 µM;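 active = inhibition above about 50% at the single test dose, limit read from the data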;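 also: plate controls were DMSO with enzyme for no effect and no enzyme buffer wells for full effect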
# Target sequence (Q9BQF6 706-1050 limits assumed): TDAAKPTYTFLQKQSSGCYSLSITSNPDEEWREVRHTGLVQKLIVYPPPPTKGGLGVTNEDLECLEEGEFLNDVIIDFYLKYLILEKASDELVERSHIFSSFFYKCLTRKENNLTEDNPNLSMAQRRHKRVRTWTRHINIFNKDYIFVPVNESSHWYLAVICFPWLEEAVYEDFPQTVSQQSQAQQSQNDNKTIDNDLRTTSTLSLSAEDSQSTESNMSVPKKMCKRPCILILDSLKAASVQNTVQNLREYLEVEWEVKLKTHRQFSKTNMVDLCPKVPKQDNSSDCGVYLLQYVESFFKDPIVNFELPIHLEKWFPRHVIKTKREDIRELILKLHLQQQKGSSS
# UBC13 inh: UBC13 polyubiquitin chain formation inhibitors, primary screen, biochemical, TR-FRET, uHTS | Ubiquitin-conjugating enzyme E2 N (Homo sapiens), P61088 | inhibition, % at 20 µM | hit rate 0.47% among 330,000; in the data active = inhibition above about 45%, passing the limit was not always enough
# SENP6 block: SENP6 protease inhibitors, primary screen, biochemical, luminescence, uHTS. inhibition, % at 10 µM. hit rate 1.8% among 330,000. Recombinant SENP6 catalytic domain, aminoluciferin luminescence;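 active = inhibition above about 50% at the single tested dose, limit read from the data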;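 also: plate controls were DMSO wells with enzyme for no effect and DMSO wells lacking enzyme for full effect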
# SENP8 block-1: SENP8 protease inhibitors, primary screen, biochemical, luminescence | AID 2540, 2010 | Sentrin-specific protease 8 (Homo sapiens), Q96LD8 | inhibition, % at 10 µM | hit rate 1.2% among 330,000 | purified SENP8, Z-RLRGG-aminoluciferin cleavage; in the data active = inhibition above about 50%
# Target sequence (Q96LD8 whole entry, looked up): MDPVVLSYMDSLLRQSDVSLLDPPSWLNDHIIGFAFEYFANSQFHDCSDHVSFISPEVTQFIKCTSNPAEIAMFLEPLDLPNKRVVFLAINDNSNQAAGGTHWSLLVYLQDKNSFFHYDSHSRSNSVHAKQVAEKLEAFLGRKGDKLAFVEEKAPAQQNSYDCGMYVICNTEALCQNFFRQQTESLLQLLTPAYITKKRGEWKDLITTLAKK
# SENP8 block-2: human SENP8 protease inhibitors, primary screen, biochemical, fluorescence, Nedd8 protein substrate, uHTS. Sentrin-specific protease 8 (Homo sapiens), Q96LD8. recombinant SENP8. inhibition, % at 20 µM. hit rate 0.64% among 360,000; in the data active = inhibition mostly above about 40%, no sharp cut-off; inactive = mostly below about 27%
# Apaf-1 inh conf: Apaf-1 inhibitors, single-dose retest, confirmation, biochemical, fluorescence, DEVD-Rh110, 20 µM. reconstituted apoptosome, caspase-3 DEVD-Rh110 fluorescence. inhibition, % at 20 µM. shares compounds with Apaf-1 inh. AID 504614, 2011. hit rate 25% among 1,800;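 active = mean inhibition of at least 40% at 20 µM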;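 also: plate controls were DMSO wells for no effect and DEVD-CHO caspase inhibitor control wells for full effect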
# Rh110 quench: Rh110 fluorescence interference by putative Apaf-1 inhibitors, confirmation, artefact control for Apaf-1 inhibitor project, biochemical, 20 µM. shares compounds with Apaf-1 inh. quenched caspase reaction. activation (fluorescence interference), % at 20 µM. 1,800 tested, under 10 active;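 active = signal rise of 40% or more at 20 µM, treated as a fluorescence artifact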
# Fluor interf inh: fluorescence interference of Apaf-1 inhibitor hits, dose response, artefact control for Apaf-1 inhibitor project. 460 tested, under 10 active. shares compounds with Apaf-1 inh. IC50, µM. fluorescence interference counterscreen, Apaf-1 assay format; call rule not given here
# * = called active by the depositor; i = inactive; · = no result given.
SMILES,Apaf-1 inh,SENP7 inh,UBC13 inh,SENP6 block,SENP8 block-1,SENP8 block-2,Apaf-1 inh conf,Rh110 quench,others
COc1ccc(NC(=O)C2(C)CCN2Cc2cccc(OC)c2F)cc1OC (stereo not drawn),·,·,·,·,·,13,·,·,
c1ccc2c(c1)CCN(C1=Nc3cccc4cccc1c34)C2,43*,10,-33,22,8,-93,10,5,
CSc1cccc(NC(=O)CCCOc2cc(=O)n(C)c3ccccc23)c1,·,·,·,·,·,-1,·,·,
Cc1cc(Nc2cccc(Cl)c2)nc(NCc2ccccc2)n1,43*,-4,49*,-14,-14,3,15,6,
CCCCN(CC)CCCNC(=O)c1cc2c(=O)[nH]c3ccccc3c2s1,5,2,30,-14,4,-281,·,·,
CC(=O)N(C1=C(N2CCOCC2)C(=O)c2ccccc2C1=O)c1ccc(C(=O)O)cc1,59*,34,-25,18,19,18,55*,8,Fluor interf inh=>100
COC(C[C@H]1O[C@@H]1C(=O)[C@H](C)OCc1ccccc1)OC,48*,-4,3,8,9,3,1,1,
CC(=O)NC1=C(NC2CCS(=O)(=O)C2)C(=O)c2ccccc2C1=O (stereo not drawn),41*,14,-44,18,6,46*,21,-6,
CCn1cc(C(=O)OCC(=O)OC2CC(C)CCC2C(C)C)c(=O)c2ccc(C)nc21 (stereo not drawn),48*,1,8,0,0,15,26,7,
COc1cccc(OCCN2CCN(c3ncnc4c3cnn4-c3ccccc3)CC2)c1,33,-5,34,-5,2,-44,·,·,
Clc1c(-c2nnc3n2CCCCC3)sc2ccccc12,5,2,-1,4,-2,14,·,·,
COc1ccc(CCN(C)C(=O)C2CC(=O)N(Cc3ccc(C)cc3)C2)cc1OC (stereo not drawn),56*,0,18,-17,-10,2,33,5,
COc1ccc(Cc2nc3ccc(C(=O)NCCc4ncccc4C)cc3o2)cc1OC,·,·,·,·,·,10,·,·,
CC(=O)c1ccc2c(c1)c(C#N)c1ccccc1[n+]2[O-],74*,15,-90,49,25,-271,42*,2,Fluor interf inh=>100
Cc1ccc(Cc2c(C)c(C#N)c3[nH]c4ccccc4n3c2=O)cc1,6,19,3,34,10,-409,·,·,
CN(c1cccc(F)c1)c1cc2c(c3c1ccn3C)C1CCC2O1 (stereo not drawn),·,·,·,·,·,-127,·,·,
COc1ccc2nc(N3C(=O)CNC3=S)sc2c1,6,43,-18,43,29,-13,·,·,
COCCOc1ccc(C(F)(F)F)cc1NC(=O)c1ccccc1,-2,9,7,4,3,12,·,·,
Cc1nn(-c2ccccc2)c(N2CCCC2)c1/C=C1\N=C(c2ccc(OC(C)C)cc2)OC1=O,52*,-1,-46,-2,2,14,17,6,
COC(=O)c1ccc2c(=O)n(CCCCCC(=O)N3CCN(c4ccccc4)CC3)c(=O)[nH]c2c1,47*,-7,0,-17,-10,-108,12,4,
CCCn1nnc2ccccc2c1=O,12,3,-15,-13,-4,24,·,·,
Cc1nc2ccccn2c(=O)c1NC(=O)c1ccc2c(c1)OCO2,·,·,·,·,·,-50,·,·,
COc1ccc(S(=O)(=O)N2CCCCCC2)cc1C(=O)NCCc1ccccc1,47*,6,10,-5,-2,-5,36,-7,
O=C(Nc1ccc2nsnc2c1)N1CCCCC1,73*,1,-1,13,3,i,3,-3,
CCN(CC)CCCNC(=O)c1cc2c(=O)n(C)c3ccccc3c2n1C,-2,0,36,7,12,-93,·,·,
SMILES,Apaf-1 inh,SENP7 inh,UBC13 inh,SENP6 block,SENP8 block-1,SENP8 block-2,Apaf-1 inh conf,Rh110 quench,others
COc1ccc2c(c1)c(/C=N/Nc1nc3ccccc3[nH]1)c(C)n2C,43*,-9,2,-1,-13,-182,20,15,
CC1(C(=O)NS(=O)(=O)c2cccs2)CCN1C(=O)Cc1ccc(Cl)cc1Cl (stereo not drawn),·,·,·,·,·,10,·,·,
CCCCCC(=O)N1C[C@@H](n2cc(C3CC3)nn2)[C@H](O)C[C@@H]1c1ccc(Cl)cc1,·,·,·,·,·,10,·,·,
COc1c(N2CCNC(C)C2)c(F)cc2c(=O)c(C(=O)O)cn(C3CC3)c12 (stereo not drawn),-4,-4,4,-4,-1,·,·,·,
CN1C(=O)[C@H]2[C@@H](c3ccc(C(F)(F)F)cc3)N[C@]3(CCCN(CC4CCCCC4)C3=O)[C@H]2C1=O,·,·,·,·,·,16,·,·,
Cc1c(C(=O)NNC(=O)c2csc(N3CCOCC3)n2)oc2ccc(Br)cc12,·,·,·,·,·,-12,·,·,
Cc1nc2ccc(C(=O)Nc3ccc4c(c3)OCC(=O)N4)cn2c1N(C)C(=O)CCc1ccccc1,·,·,·,·,·,1,·,·,
O=C(O)c1ccc(S(=O)(=O)/N=C2\C=C(Nc3ccccc3F)C(=O)c3ccccc32)cc1,96*,65*,-168,98*,96*,88*,98*,-4,Fluor interf inh=>100
C[C@@H](CSc1ccc(Br)cc1)CN1CC[C@H](NC(=O)OCc2ccccc2)CCC1=O,40*,1,11,-7,-16,3,16,0,
CC(NCc1ccc(OCc2ccc(Cl)cc2)cc1)C(O)c1ccccc1 (stereo not drawn),41*,-10,33,-23,-8,26,15,3,
Clc1ccccc1OCc1nn2c(-c3ccncc3)nnc2s1,41*,-8,-1,-26,3,8,50*,7,Fluor interf inh=>100
N#CC1=C(N)Oc2c(oc(CO)cc2=O)C1c1ccsc1 (stereo not drawn),6,-2,-14,9,-4,-24,·,·,
Oc1ccc(NCc2ccccc2OCc2ccccc2)cc1,90*,12,5,50,-4,62*,18,6,
C#CCOCCOCCOCCNc1nc(N2CCN(C(=O)CCCCCCCCCCNC(=O)Cn3cc(C[C@@H](C)O)nn3)CC2)nc(N2CCN(C(=O)CCCCCCCCCCNC(=O)[C@@H](CCSC)n3cc(CCO)nn3)CC2)n1,30,0,26,5,4,4,·,·,
